NTR1 agonist: activates human neurotensin receptor 1 | P30989 | NTR1-U2OS beta-arrestin-GFP spot imaging, agonist mode | activation, % at 20 µM | 330,000 tested, 0.17% active | AID 493036;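 active means activation at or above 40% of the spot to cytoplasm intensity ratio, with at least 20 cells analyzed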
Target sequence (P30989 whole entry, looked up): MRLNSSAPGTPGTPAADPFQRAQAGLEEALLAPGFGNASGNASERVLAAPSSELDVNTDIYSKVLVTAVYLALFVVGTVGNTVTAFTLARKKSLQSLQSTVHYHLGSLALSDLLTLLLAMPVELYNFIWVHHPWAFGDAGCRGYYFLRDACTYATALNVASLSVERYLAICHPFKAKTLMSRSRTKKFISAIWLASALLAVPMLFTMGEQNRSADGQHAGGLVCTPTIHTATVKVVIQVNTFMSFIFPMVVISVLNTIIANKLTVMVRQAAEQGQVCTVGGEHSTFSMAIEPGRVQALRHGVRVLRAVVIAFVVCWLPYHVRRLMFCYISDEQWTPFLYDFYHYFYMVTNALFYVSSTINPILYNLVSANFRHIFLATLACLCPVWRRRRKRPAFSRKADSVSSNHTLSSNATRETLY
T cell HTS: T cell immune modulators affecting CD8 T cell-vesicle binding; response (vesicle binding), % at 7 µM; 2C CD8+ T cell-vesicle binding, flow cytometry; hits give low values; 330,000 tested, 0.068% active;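 active means response, share of CD8 T cells binding vesicles, and their 90th percentile fluorescence all below set limits, cut at about 80% in these data, passing the limit was not always enough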;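 further: values below 100% mean blocked vesicle binding to the CD8+ T cells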
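Benchmarks: naked versus QL9-loaded vesicles / Assay system: purified 2C TCR transgenic mouse naive CD8+ T cells / Technique: high-throughput flow cytometry with anti-B7-1 and anti-CD8 staining / Timing: Cell–vesicle co-incubation 1.5 h at 37 °C, staining 20 min on ice / Read-out: percent CD8+ FL2 mean versus row control / Probe or stimulus: QL9-loaded Drosophila micro-vesicles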
Arrestin-AP2 inh: inhibitors of human beta-arrestin and AP2 interaction | FITC-arrestin peptide / GST-AP2 beads, flow cytometry; AP2 beta2 appendage carries R879A mutation | inhibition, % at 10 µM | 340,000 tested, 0.31% active | AID 504490;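 active means inhibition above a set limit, near 3 SD of compounds lacking own fluorescence, cut at about 54% in these data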
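Measured by: flow cytometry, FL1 (488/535 nm); Material: AP2 appendage R879A on GSH beads; Evaluation: percent response; Timing: pre-incubation 12 min, peptide binding 1 h, room temperature; Also added: 50 nM FITC-arrestin peptide; Medium: PBS with 0.05% Tween 20 and 0.1% BSA.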
V-ATPase pHluor: alters yeast V-ATPase proton transport. response, % at 10 µM. S. cerevisiae, pHLuorin cytosolic pH fluorescence. 350,000 tested, 0.37% active. AID 504577; in the data active means response mostly above about 7.3%, no sharp cut-off; inactive means mostly below about 5.4%; further: actives read high
XiGFP reactiv: reactivates the inactive X chromosome in mouse fibroblasts. XiGFP mouse fibroblasts, % GFP-positive cells imaging, 3 d; cells co-treated with 5-aza-dC sensitizer; scaled so ellipticine positive control = 100%. activation, % at 7.58 µM. 360,000 tested, 0.055% active;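 active means mean normalized replicate activation at least 10% and every replicate at or above 10%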
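Material: XiGFP fibroblasts, SV40-immortalized. Buffer or medium: DMEM plus 5-aza-dC sensitizer. Compound: single concentration per compound, delivered by pin transfer. Times: 3 days compound exposure. Controls: ellipticine 6 µM.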
beta cell repl: inducers of beta-cell replication in MIN6 cells | proliferation, % at 10 µM | 330,000 tested, 0.29% active | MIN6 cells proliferation, ATPlite luminescence, 48 h; cells starved in 0.2% serum; 100% = growth in 10% serum | AID 2380;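 active means compounds whose signal lies at least 3.5 SD above the mean of all wells on their plate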
Arr AP2 CP1: blocks beta-arrestin peptide binding to human AP2. AID 504908. shares compounds with Arrestin-AP2 inh. 1,300 tested, 2% active. inhibition, % at 10 µM. GST-AP2 beads, FITC arrestin peptide binding, flow cytometry; GST-fused beta2-adaptin appendage, R879A mutant;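 active means inhibition above a set limit, roughly 3 SD of non-fluorescent compound noise, cut at about 38% in these data; inactive means inhibition at or below that limit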;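 further: loss of bead fluorescence from 50 nM FITC arrestin peptide bound to appendage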
GST-FITC bead: GST-GSH bead binding interference, counter-screen. shares compounds with Arrestin-AP2 inh. GST-fluorescein binding to GSH beads, fluorescence. inhibition, % at 10 µM. 1,300 tested, 2% active. AID 588338;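 active means inhibition above 50%, about 3 SD of the inhibition seen with non-fluorescent compounds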;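 further: fluorescein maleimide labelled GST captured on 4 micron glutathione beads; higher means more loss of bead fluorescence from quenching or blocked binding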
Numbers stand for hits; – = inactive; · = no result shown. Compounds with a hit are over-represented: about 0.89% of the library has one in this group of screens.

SMILES	NTR1 agonist	T cell HTS	Arrestin-AP2 inh	V-ATPase pHluor	XiGFP reactiv	beta cell repl	Arr AP2 CP1	GST-FITC bead
COCC(=O)Nc1ccc2c(c1)OC[C@@H](C)N(C(=O)c1ccncc1)C[C@H](C)[C@@H](OC)CN(C)C2=O	·	·	·	·	–	·	·	·
O=C(Nc1cnc2ccccc2c1)C1COc2ccccc2O1 (centres undefined)	–	–	69	·	·	–	–	–
CC(=O)N(c1ccccc1C)C1CCCC1	–	–	–	–	–	–	·	·
CC12CCC(=O)N1C(C(=O)Nc1nnc(SCc3ccccc3)s1)CS2 (centres undefined)	–	–	–	–	–	–	·	·
CSc1ncccc1C(=O)OCC(=O)N1CCN(S(=O)(=O)c2ccc(C)cc2C)CC1	–	–	–	–	–	–	·	·
Cc1ccc(C(=O)NNC(=S)NC(=O)c2ccco2)cc1	–	–	–	–	–	–	·	·
Cc1ccc(NC(=O)c2ccc(NC(=O)c3ccccc3)cc2)cc1C	–	–	–	–	–	–	·	·
c1ccc(CCNC2=NCCS2)cc1	–	–	–	–	–	–	·	·
COc1ccc(NC(=O)Nc2cc(C)ccn2)cc1	·	·	–	–	–	·	·	·
Cc1c(NC(=O)c2ccc(N(C)S(=O)(=O)c3ccccc3)cc2)c(=O)n(-c2ccccc2)n1C	–	–	54	–	–	–	–	–
COC(=O)C1=C(C(C)=O)C(c2ccc(C)cc2)n2nnnc2N1 (centres undefined)	–	–	–	–	·	–	·	·
CCOc1ccc(C(=O)NC(=S)Nc2ccc(NC(=O)c3ccco3)cc2)cc1[N+](=O)[O-]	–	–	–	–	–	–	·	·
CC(=O)N1CCN(c2ccc(NC(=O)c3ccc(OCc4ccccc4)cc3)cc2)CC1	–	–	100	–	–	–	–	–
CCNC(=S)/N=C(\N)Nc1nc(C)c2cc(C)ccc2n1	–	–	64	–	–	–	–	–
CSc1ccccc1C(=O)Nc1ccc(C)c(C)c1	–	–	54	–	·	–	–	–
O=C(Nc1ccccc1F)n1ncc2cc(Cl)ccc21	–	–	62	–	–	–	–	–
COc1ccc(C(=O)C2CCCN(Cc3cn[nH]c3-c3ccc(F)cc3)C2)cc1OC (centres undefined)	–	–	–	–	–	–	·	·
COc1ccccc1NC(=O)CC(=O)c1ccccc1	–	–	–	–	–	–	–	–
c1ccc(-c2cnnc(SCc3cn4cccnc4n3)n2)cc1	–	–	60	–	·	–	–	–
C[C@@H]1CCCCO[C@@H](CN(C)C(=O)Nc2ccccc2)[C@H](C)CN([C@@H](C)CO)C(=O)c2cc(NC(=O)c3ccccc3)ccc2O1	·	·	·	·	–	·	·	·
Cc1cc(C)cc(NC(=O)c2cccc3c2C(=O)N(C2CCCCC2)C3)c1	–	–	61.9	–	·	–	–	–
Cc1cc(NC(=O)CCC(=O)N(Cc2cccnc2)C(C(=O)NC(C)(C)C)c2ccccc2Cl)no1 (centres undefined)	–	–	56.9	–	–	–	–	–
O=C(Nc1ccc(N2CCN(c3ncccc3C(F)(F)F)CC2)nc1)c1cccs1	–	–	–	–	–	–	·	·
COc1ccc(C(=O)Nc2ccc(N3CCN(C)CC3)cc2)cc1OC	–	–	65	–	–	–	–	–
CCN(CC(=O)Nc1ccc(NC(C)=O)cc1)C(=O)CCCc1c[nH]c2ccccc12	–	–	62.1	–	–	–	–	–
SMILES	NTR1 agonist	T cell HTS	Arrestin-AP2 inh	V-ATPase pHluor	XiGFP reactiv	beta cell repl	Arr AP2 CP1	GST-FITC bead
S=C(NCc1ccco1)Nc1cccc(Cl)c1	–	–	59	–	·	–	–	–
COc1ccc(NC(=O)N(C)C[C@H]2Oc3ncc(-c4ccc(C#N)cc4)cc3C(=O)N([C@@H](C)CO)C[C@@H]2C)cc1	·	·	·	·	–	·	·	·
COc1ccc(NC(=O)N(C)C[C@@H]2Oc3ccc(NC(=O)c4ccncc4)cc3C(=O)N([C@@H](C)CO)C[C@H]2C)cc1	·	·	·	·	–	·	·	·
Cc1ccc(CNC(=O)Cn2cnc(S(=O)(=O)N3CCC(C)CC3)c2)o1	–	–	55	–	–	–	–	–
O=C(Nc1ccc(F)cc1)N[C@H]1CC[C@H](CCNS(=O)(=O)c2ccccc2F)O[C@H]1CO	·	·	·	·	–	·	·	·
O=C(CCc1ccccc1)N1CCN(c2ccccn2)CC1	–	–	–	–	–	–	·	·
COc1ccc(OC)c(NC(=O)COC(=O)c2cc3c(s2)CCC3)c1	–	–	80	–	–	–	–	–
CCOc1ccc(C(=O)NC(=S)Nc2ncccc2C)cc1[N+](=O)[O-]	–	–	58	–	–	–	–	–
COCCN1C(=O)C(=O)/C(=C(/O)c2cccc(OC)c2)C1c1ccncc1 (centres undefined)	–	–	–	–	·	–	·	·
O=C(Nc1ccc2c(c1)[C@@H]1C[C@H](CC(=O)N3CCCCC3)O[C@@H](CO)[C@@H]1O2)c1ccc2c(c1)OCO2	·	·	·	·	–	·	·	·
CC(C)C#Cc1ccc2c(c1)O[C@@H](CN(C)C(=O)c1cccc(F)c1)[C@H](C)CN([C@H](C)CO)S2(=O)=O	·	·	·	·	–	·	·	·
CCn1nc(NC(=O)CC(C)C)c2cc3cccc(C)c3nc21	–	–	55	–	–	–	–	–
NC(=O)NCC(c1ccccc1)C1CCCCC1 (centres undefined)	–	–	61	–	–	–	–	–
Cc1cc(OCC(=O)Nc2nccs2)c2c(C)cc(=O)oc2c1	–	–	60	–	–	–	–	–
COc1ccc(NC(=O)Nc2ccc3c(c2)CC(=O)N([C@@H](C)CO)C[C@@H](C)[C@H](CN(C)Cc2ccncc2)O3)cc1	·	·	·	·	–	·	·	·
COC(=O)c1c(NC(=O)CN2C(=O)NC3(CCC(C(C)(C)C)CC3)C2=O)sc2c1CCCCC2 (centres undefined)	–	–	–	–	–	–	·	·
COc1ccc(CN2C[C@H](O)COC[C@@H]3O[C@@H](CC(=O)NCc4ccccc4Cl)CC[C@H]32)cc1	·	·	·	·	–	·	·	·
O=C(CCC(=O)N1CCN(c2ccccc2F)CC1)c1ccc(F)cc1	–	–	–	–	–	–	·	·
CC1(C)CC(=O)C2=C(C1)Nc1ccccc1S2	–	–	–	–	–	–	·	·
NS(=O)(=O)c1ccc(N/N=C/c2ccc(O)c(O)c2O)c([N+](=O)[O-])c1	·	·	78	–	–	·	41	–
CCn1ncc(Cl)c1C(=O)Nc1cc([N+](=O)[O-])ccc1OC	–	–	106	–	–	–	–	–
CN(C)c1ccc(C(=O)/C=C/c2ccc(Br)cc2)cc1	–	–	98	–	–	–	38	190

Assay outcomes: PubChem, several laboratories
